Test results: ChEMBL document CHEMBL1255404, “Spread of OXA-48-encoding plasmid in Turkey and beyond” (2010)
≈ marks a conversion by molar mass, not a printed value.

Experiments:
Assay type in all cases: functional
[1] = system: Escherichia coli; test: Antimicrobial activity against Escherichia coli isolate J53 harboring pEnc2 containing beta-lactamase OXA-48 located within transposon Tn1999 by Etest method
Summary of the method: (§1)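 β-Lactam MICs read with Etest strips. Strains are E. coli J53 recipient and J53 transconjugants carrying OXA-48-positive plasmids recovered from clinical enterobacterial isolates.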

[2] = system: Klebsiella pneumoniae; test: Antimicrobial activity against Klebsiella pneumoniae isolate Kp6A expressing beta-lactamase OXA-48 and TEM-150 by Etest method
[3] = system: Citrobacter freundii; test: Antimicrobial activity against Citrobacter freundii isolate expressing beta-lactamase OXA-48 by Etest method
[4] = system: Escherichia coli; test: Antimicrobial activity against Escherichia coli isolate J53 harboring pI-2 containing beta-lactamase OXA-48 located within transposon Tn1999.2 by Etest method; summary of the method: as §1
[5] = system: Escherichia coli; test: Antimicrobial activity against Escherichia coli isolate TOP10 harboring pPR containing beta-lactamase and TEM-101 by Etest method
Summary of the method: (§2)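 β-Lactam MICs read with Etest strips. Strains are E. coli TOP10 host and TOP10 transformants made with plasmid DNA extract when conjugation failed. Transformants were selected on LB agar with ticarcillin 50 μg/ml.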

[6] = system: Escherichia coli; test: Antimicrobial activity against Escherichia coli isolate J53 harboring p7A containing beta-lactamase OXA-48 located within transposon Tn1999 by Etest method; summary of the method: as §1
[7] = system: Klebsiella pneumoniae; test: Antimicrobial activity against Klebsiella pneumoniae isolate Kp3A expressing beta-lactamase OXA-48 by Etest method
Summary of the method: (§3)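 MICs of β-lactams read from Etest strips. The test organisms are carbapenem-resistant, OXA-48-positive clinical Enterobacteriaceae isolates recovered from Turkey, Lebanon, Egypt, France and Belgium.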

[8] = system: Providencia rettgeri; test: Antimicrobial activity against Providencia rettgeri isolate expressing beta-lactamase OXA-48 and TEM-101 by Etest method
[9] = system: Klebsiella pneumoniae; test: Antimicrobial activity against Klebsiella pneumoniae isolate Kp7A expressing beta-lactamase OXA-48 by Etest method; summary of the method: as §3
[10] = system: Klebsiella pneumoniae; test: Antimicrobial activity against Klebsiella pneumoniae isolate KpBEL expressing beta-lactamase OXA-48 by Etest method; summary of the method: as §3
[11] = system: Enterobacter cloacae; test: Antimicrobial activity against Enterobacter cloacae isolate 2 expressing beta-lactamase OXA-48 and SHV-5 by Etest method
[12] = system: Klebsiella pneumoniae; test: Antimicrobial activity against Klebsiella pneumoniae isolate KpI-2 expressing beta-lactamase OXA-48 and CTX-M-15 by Etest method
[13] = system: Klebsiella pneumoniae; test: Antimicrobial activity against Klebsiella pneumoniae isolate KpE expressing beta-lactamase OXA-48 and CTX-M-15 by Etest method
[14] = system: Escherichia coli; test: Antimicrobial activity against Escherichia coli isolate J53 harboring pBEL containing beta-lactamase OXA-48 located within transposon Tn1999.2 by Etest method; summary of the method: as §1
[15] = system: Klebsiella pneumoniae; test: Antimicrobial activity against Klebsiella pneumoniae isolate KpB expressing OXA-48 and CTX-M-15 by Etest method
[16] = system: Klebsiella pneumoniae; test: Antimicrobial activity against Klebsiella pneumoniae isolate KpBIC expressing beta-lactamase OXA-48 by Etest method; summary of the method: as §3
[17] = system: Klebsiella pneumoniae; test: Antimicrobial activity against Klebsiella pneumoniae isolate Kp11978 expressing beta-lactamase OXA-48, SHV-2a and TEM-1 by Etest method
[18] = system: Enterobacter cloacae; test: Antimicrobial activity against Enterobacter cloacae isolate 1 expressing beta-lactamase OXA-48 and SHV-5 by Etest method
[19] = system: Klebsiella pneumoniae; test: Antimicrobial activity against Klebsiella pneumoniae isolate KpL expressing beta-lactamase OXA-48 by Etest method
[20] = system: Escherichia coli; test: Antimicrobial activity against Escherichia coli isolate J53 harboring p4A containing beta-lactamase OXA-48 located within transposon Tn1999 by Etest method; summary of the method: as §1
[21] = system: Escherichia coli; test: Antimicrobial activity against Escherichia coli isolate J53 harboring p5A containing beta-lactamase OXA-48 located within transposon Tn1999 by Etest method; summary of the method: as §1
[22] = system: Klebsiella pneumoniae; test: Antimicrobial activity against Klebsiella pneumoniae isolate KpI-1 expressing beta-lactamase OXA-48 and CTX-M-15 by Etest method
[23] = system: Escherichia coli; test: Antimicrobial activity against Escherichia coli isolate J53 harboring pL containing beta-lactamase OXA-48 located within transposon Tn1999.2 by Etest method; summary of the method: as §1
[24] = system: Escherichia coli; test: Antimicrobial activity against Escherichia coli isolate TOP10 by Etest method; summary of the method: as §2
[25] = system: Escherichia coli; test: Antimicrobial activity against Escherichia coli isolate TOP10 harboring pBIC containing beta-lactamase OXA-48 located within transposon Tn1999.2 by Etest method; summary of the method: as §2
[26] = system: Escherichia coli; test: Antimicrobial activity against Escherichia coli isolate J53 harboring pEcA containing beta-lactamase OXA-48 located within transposon Tn1999.2 by Etest method; summary of the method: as §1
[27] = system: Escherichia coli; test: Antimicrobial activity against Escherichia coli isolate A expressing beta-lactamase OXA-48 and TEM-150 by Etest method
[28] = system: Escherichia coli; test: Antimicrobial activity against Escherichia coli isolate J53 harboring pBb containing beta-lactamase OXA-48 located within transposon Tn1999.2 by Etest method; summary of the method: as §1
[29] = system: Escherichia coli; test: Antimicrobial activity against Escherichia coli isolate J53 harboring pCF containing beta-lactamase OXA-48 located within transposon Tn1999 by Etest method; summary of the method: as §1
[30] = system: Escherichia coli; test: Antimicrobial activity against Escherichia coli isolate J53 harboring p6A containing beta-lactamase OXA-48 located within transposon Tn1999 by Etest method; summary of the method: as §1
[31] = system: Klebsiella pneumoniae; test: Antimicrobial activity against Klebsiella pneumoniae isolate Kp4A expressing beta-lactamase OXA-48 and CTX-M-15 by Etest method
[32] = system: Escherichia coli; test: Antimicrobial activity against Escherichia coli isolate J53 harboring pI-1 containing beta-lactamase OXA-48 located within transposon Tn1999.2 by Etest method; summary of the method: as §1
[33] = system: Klebsiella pneumoniae; test: Antimicrobial activity against Klebsiella pneumoniae isolate Kp5A expressing beta-lactamase OXA-48 and SHV-5 by Etest method
[34] = system: Escherichia coli; test: Antimicrobial activity against Escherichia coli isolate J53 harboring pEnc1 containing beta-lactamase OXA-48 located within transposon Tn1999 by Etest method; summary of the method: as §1
[35] = system: Escherichia coli; test: Antimicrobial activity against Escherichia coli isolate J53 harboring pA-1 containing beta-lactamase OXA-48 located within transposon Tn1999 by Etest method; summary of the method: as §1
[36] = system: Escherichia coli; test: Antimicrobial activity against Escherichia coli isolate J53 harboring p3A containing beta-lactamase OXA-48 located within transposon Tn1999 by Etest method; summary of the method: as §1
[37] = system: Escherichia coli; test: Antimicrobial activity against Escherichia coli isolate J53 harboring pE containing beta-lactamase OXA-48 located within transposon Tn1999.2 by Etest method; summary of the method: as §1
[38] = system: Escherichia coli; test: Antimicrobial activity against Escherichia coli isolate J53 by Etest method; summary of the method: as §1

Compound | MIC [4] [µg/mL] | MIC [5] [µg/mL] | MIC [6] [µg/mL] | MIC [7] [µg/mL] | MIC [9] [µg/mL] | MIC [10] [µg/mL] | MIC [14] [µg/mL] | MIC [15] [µg/mL] | MIC [16] [µg/mL] | MIC [19] [µg/mL] | MIC [20] [µg/mL] | MIC [21] [µg/mL] | MIC [23] [µg/mL] | MIC [25] [µg/mL] | MIC [26] [µg/mL] | MIC [28] [µg/mL] | MIC [29] [µg/mL] | MIC [30] [µg/mL] | MIC [32] [µg/mL] | MIC [37] [µg/mL] | also measured
C[C@@H](O)[C@H]1C(=O)N2C(C(=O)O)=C(S[C@@H]3CN[C@H](C(=O)Nc4cccc(C(=O)O)c4)C3)[C@H](C)[C@H]12 | 0.25 (≈ 0.526 µM) | 0.75 (≈ 1.58 µM) | 0.19 (≈ 0.4 µM) | > 32 | > 32 | 4 (≈ 8.41 µM) | 2 (≈ 4.21 µM) | > 32 | 2 (≈ 4.21 µM) | > 16 | 0.12 (≈ 0.252 µM) | 0.12 (≈ 0.252 µM) | 4 (≈ 8.41 µM) | 0.5 (≈ 1.05 µM) | 0.25 (≈ 0.526 µM) | 0.25 (≈ 0.526 µM) | 0.25 (≈ 0.526 µM) | 0.12 (≈ 0.252 µM) | 0.25 (≈ 0.526 µM) | 3 (≈ 6.31 µM) | MIC [1]: 0.19 µg/mL (≈ 0.4 µM); MIC [2]: > 32 µg/mL; MIC [3]: > 32 µg/mL; MIC [8]: > 32 µg/mL; MIC [11]: 0.75 µg/mL (≈ 1.58 µM); MIC [12]: 24 µg/mL (≈ 50.5 µM); MIC [13]: 3 µg/mL (≈ 6.31 µM); MIC [17]: 64 µg/mL (≈ 135 µM); MIC [18]: 0.5 µg/mL (≈ 1.05 µM); MIC [22]: 24 µg/mL (≈ 50.5 µM); MIC [24]: 0.06 µg/mL (≈ 0.126 µM); MIC [27]: > 32 µg/mL; MIC [31]: > 32 µg/mL; MIC [33]: > 32 µg/mL; MIC [34]: 0.125 µg/mL (≈ 0.263 µM); MIC [35]: 0.19 µg/mL (≈ 0.4 µM); MIC [36]: 0.25 µg/mL (≈ 0.526 µM); MIC [38]: 0.06 µg/mL (≈ 0.126 µM)
CO/N=C(\C(=O)N[C@@H]1C(=O)N2C(C(=O)[O-])=C(C[N+]3(C)CCCC3)CS[C@H]12)c1csc(N)n1 | 0.12 (≈ 0.25 µM) | 0.5 (≈ 1.04 µM) | 0.5 (≈ 1.04 µM) | 0.5 (≈ 1.04 µM) | 0.5 (≈ 1.04 µM) | 0.12 (≈ 0.25 µM) | 0.12 (≈ 0.25 µM) | > 512 | 0.5 (≈ 1.04 µM) | 0.12 (≈ 0.25 µM) | 0.12 (≈ 0.25 µM) | 0.12 (≈ 0.25 µM) | 0.06 (≈ 0.125 µM) | 0.5 (≈ 1.04 µM) | 0.12 (≈ 0.25 µM) | < 0.5 | 0.12 (≈ 0.25 µM) | 0.12 (≈ 0.25 µM) | 0.12 (≈ 0.25 µM) | 0.12 (≈ 0.25 µM) | MIC [38]: 0.03 µg/mL (≈ 0.0624 µM)
